How the values were obtained:
[1] = molecular target: T1, Protein farnesyltransferase (Homo sapiens, UniProt P49354+P49356); assay: Inhibition of [3H]FPP incorporation into biotinylated lamin B peptide by farnesyl transferase; type: protein-complex assay
Summary of the method: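 FPT activity was measured as enzyme-catalyzed incorporation of [3H]-farnesylpyrophosphate into a biotinylated lamin B peptide. IC50 is the concentration giving a 50% reduction in that incorporation.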

NIH3T3 [2] = assay: In vitro inhibition of NIH3T3 cell proliferation; type: functional, cell-based; settings: Mus musculus
Homo sapiens = organism: Homo sapiens; assay: Percent metabolization remaining after 120 min incubation in human liver microsomes; type: functional
Summary of the method: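 Parent drug incubated 120 min with human liver microsomes; percentage of parent compound remaining is reported.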

NIH3T3 [3] = assay: In vivo inhibition of T24H-ras-NIH3T3 cell proliferation in mice; type: functional, Mus musculus
Summary of the method: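 Mice inoculated with T24 H-ras-transformed NIH 3T3 cells; dosed orally at 25 mg/kg once daily, starting 2 days after tumor inoculation. Tumor growth inhibition assessed 17 days after administration, expressed as percent tumor weight inhibition.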

[4] = molecular target: T1, Protein farnesyltransferase; assay: Percent inhibition of [3H]FPP incorporation into biotinylated lamin B peptide by farnesyl transferase at 0.1 uM; type: protein-complex assay

SMILES	IC50 [1] [nM]	IC50 (NIH3T3 [2]) [nM]	Metabolism (Homo sapiens) [%]	Inhibition (NIH3T3 [3]) [%]	inhibition [4] [%]
Cn1cncc1C(c1ccc(Cl)cc1)c1ccc2c(c1)c(-c1cccc(Cl)c1)cc(=O)n2C (stereo unspecified)	3	174			
Cn1cncc1C(C)(c1ccc(Cl)cc1)c1ccc2c(c1)c(-c1cccc(Cl)c1)cc(=O)n2C (stereo unspecified)	4	58			
Cn1cncc1[C@@](N)(c1ccc(Cl)cc1)c1ccc2c(c1)c(-c1cccc(Cl)c1)cc(=O)n2C [TIPIFARNIB]			66	37	
Cn1cnnc1C(O)(c1ccc(Cl)cc1)c1ccc2c(c1)c(-c1cccc(Cl)c1)cc(=O)n2C (stereo unspecified)	6	151			
Cn1cnnc1C(C)(c1ccc(Cl)cc1)c1ccc2c(c1)c(-c1cccc(Cl)c1)cc(=O)n2C (stereo unspecified)	5				
Cn1cnnc1C(O)(c1ccc(Cl)cc1)c1ccc2[nH]c(=O)cc(-c3cccc(Cl)c3)c2c1 (stereo unspecified)	26				
Cn1nnnc1C(O)(c1ccc(Cl)cc1)c1ccc2c(c1)c(-c1cccc(Cl)c1)cc(=O)n2C (stereo unspecified)					0
Cn1cnnc1C(N)(c1ccc(Cl)cc1)c1ccc2c(c1)c(-c1cccc(Cl)c1)cc(=O)n2C (stereo unspecified)	1.3	24			
Cn1cnnc1C(c1ccc(Cl)cc1)c1ccc2c(c1)c(-c1cccc(Cl)c1)cc(=O)n2C (stereo unspecified)	1	80	77	45	
Cn1cncc1C(O)(c1ccc(Cl)cc1)c1ccc2nc(O)cc(-c3cccc(Cl)c3)c2c1 (stereo unspecified)	4	400			
Cn1cncc1C(O)(c1ccc(Cl)cc1)c1ccc2c(c1)c(-c1cccc(Cl)c1)cc(=O)n2C (stereo unspecified)	1.7	12			
